{
  "source": "ChEMBL document CHEMBL3808334",
  "about": "“Synthesis and in vitro evaluation of novel triazine analogues as anticancer agents and their interaction studies with bovine serum albumin” (Eur J Med Chem, 2016)",
  "key": {"[1]": {"test": "Growth inhibition of human SNB19 cells assessed as cell growth at 10^-6 M incubated for 48 hrs by sulforhodamine B assay", "type": "functional", "details": "SNB-19, 48 h, read-out: Activity"}, "[2]": {"tested_on": "U-251", "test": "Growth inhibition of human U251 cells incubated for 48 hrs by sulforhodamine B assay", "type": "functional", "details": "U-251, 48 h", "outline": "(§1)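 Cells were plated at 5,000–40,000 per well according to doubling time and preincubated 24 h at 37 °C in 5% CO2; time-zero plates were then TCA-fixed. Five concentrations (10-fold or ½-log dilutions, DMSO stock) were incubated 48 h. Cells were TCA-fixed, stained with 0.4% SRB and read at 515 nm. GI50 was taken where [(Ti−Tz)/(C−Tz)]×100 = 50.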"}, "[3]": {"test": "Growth inhibition of human SW620 cells assessed as cell growth at 10 uM incubated for 48 hrs by sulforhodamine B assay", "type": "functional", "details": "SW-620, 48 h, read-out: Activity"}, "[4]": {"test": "Growth inhibition of human HCT116 cells assessed as cell growth at 10^-5 M incubated for 48 hrs by sulforhodamine B assay", "type": "functional", "details": "HCT-116, 48 h, read-out: Activity", "outline": "(§2)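 Cells seeded at 5,000–40,000/well according to doubling time and preincubated 24 h at 37 °C, 5% CO2. Time-zero plates were TCA-fixed. DMSO concentrate was diluted in medium with 50 µg/ml gentamicin to give five concentrations (10-fold or ½ log steps), then exposed 48 h. Cells were TCA-fixed, stained with 0.4% SRB and read at 515 nm. Percent growth was taken against time-zero and control; GI50, TGI and LC50 derived.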"}, "[5]": {"tested_on": "786-0", "test": "Growth inhibition of human 786-0 cells assessed as cell growth at 10^-8 M incubated for 48 hrs by sulforhodamine B assay", "type": "functional", "details": "786-0, 48 h, read-out: Activity", "outline": "(§3)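 Five-dose assay: five concentrations from 10-fold or ½-log serial dilutions. Cells are plated at 5,000–40,000 per well according to doubling time, grown 24 h, then exposed 48 h at 37 °C, 5% CO₂. Fixed with cold 50% TCA (final addition) for 60 min at 4 °C and stained with 0.4% SRB in 1% acetic acid. Bound dye is solubilized in 10 mM Tris base and read at 515 nm. GI₅₀ is where [(Ti−Tz)/(C−Tz)]×100 = 50, with a time-zero plate as Tz.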"}, "[6]": {"test": "Growth inhibition of human HL-60(TB) cells assessed as cell growth at 10^-5 M incubated for 48 hrs by sulforhodamine B assay", "type": "functional", "details": "HL-60, 48 h, read-out: Activity", "outline": "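Cells plated at 5,000–40,000/well according to doubling time and preincubated 24 h at 37 °C, 5% CO₂, with time-zero plates TCA-fixed. Drugs were kept as DMSO concentrates at 400× the top concentration and diluted in medium with 50 µg/ml gentamicin. Five 10-fold or ½-log dilutions were run for 48 h, followed by SRB staining and A515. Percent growth = (Ti−Tz)/(C−Tz)×100, or (Ti−Tz)/Tz×100 when Ti<Tz.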"}, "[7]": {"tested_on": "ACHN", "test": "Growth inhibition of human ACHN cells incubated for 48 hrs by sulforhodamine B assay", "type": "functional", "outline": "as §3"}, "[8]": {"test": "Growth inhibition of human UACC257 cells assessed as cell growth at 10 uM incubated for 48 hrs by sulforhodamine B assay", "type": "functional", "details": "UACC-257, 48 h, read-out: Activity"}, "[9]": {"tested_on": "A498", "test": "Growth inhibition of human A498 cells assessed as cell growth at 10^-5 M incubated for 48 hrs by sulforhodamine B assay", "type": "functional", "details": "A498, 48 h, read-out: Activity", "outline": "as §3"}, "[10]": {"tested_on": "HT-29", "test": "Growth inhibition of human HT-29 cells assessed as cell growth at 10 uM incubated for 48 hrs by sulforhodamine B assay", "type": "functional", "details": "HT-29, 48 h, read-out: Activity"}, "[11]": {"test": "Growth inhibition of human RPMI8226 cells assessed as cell growth at 10^-8 M incubated for 48 hrs by sulforhodamine B assay", "type": "functional", "details": "RPMI-8226, 48 h, read-out: Activity"}, "[12]": {"tested_on": "CCRF-CEM", "test": "Growth inhibition of human CCRF-CEM cells assessed as cell growth at 10^-8 M incubated for 48 hrs by sulforhodamine B assay", "type": "functional", "details": "read-out: Activity", "outline": "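Leukemia line in the five-dose format: five concentrations from 10-fold or ½-log serial dilutions. Plated at 5,000–40,000 cells per well, preincubated 24 h, then compound added for 48 h at 37 °C, 5% CO₂. Sulforhodamine B absorbance read at 515 nm. Growth is computed against time-zero (Tz) and control (C) readings; GI₅₀ is where [(Ti−Tz)/(C−Tz)]×100 = 50.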"}, "[13]": {"tested_on": "SR", "test": "Growth inhibition of human SR cells incubated for 48 hrs by sulforhodamine B assay", "type": "functional", "outline": "as §1"}, "[14]": {"test": "Growth inhibition of human LOXIMVI cells assessed as cell growth at 10^-4 M incubated for 48 hrs by sulforhodamine B assay", "type": "functional", "details": "LOX IMVI, read-out: Activity"}, "[15]": {"tested_on": "Malme-3M", "test": "Growth inhibition of human MALME-3M cells assessed as cell growth at 10^-7 M incubated for 48 hrs by sulforhodamine B assay", "type": "functional", "details": "read-out: Activity"}, "[16]": {"target": "Albumin (Bos taurus, UniProt P02769)", "sequence (P02769 whole entry)": "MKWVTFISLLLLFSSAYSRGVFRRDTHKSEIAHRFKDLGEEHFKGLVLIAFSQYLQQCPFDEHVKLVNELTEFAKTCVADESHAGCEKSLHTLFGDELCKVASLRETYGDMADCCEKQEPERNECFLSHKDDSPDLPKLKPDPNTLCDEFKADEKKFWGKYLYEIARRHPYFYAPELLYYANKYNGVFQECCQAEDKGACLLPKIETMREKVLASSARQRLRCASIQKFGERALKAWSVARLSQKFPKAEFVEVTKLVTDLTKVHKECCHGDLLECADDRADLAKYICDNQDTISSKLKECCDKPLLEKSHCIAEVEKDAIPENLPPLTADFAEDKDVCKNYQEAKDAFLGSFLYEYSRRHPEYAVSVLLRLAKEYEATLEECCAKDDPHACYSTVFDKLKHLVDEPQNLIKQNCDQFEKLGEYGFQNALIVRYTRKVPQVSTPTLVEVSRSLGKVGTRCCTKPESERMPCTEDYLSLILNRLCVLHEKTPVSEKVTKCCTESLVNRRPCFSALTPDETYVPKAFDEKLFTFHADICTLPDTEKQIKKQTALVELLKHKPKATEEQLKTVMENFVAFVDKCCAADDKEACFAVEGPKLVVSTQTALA", "test": "Binding affinity to bovine serum albumin assessed as isoemissive point up to 20 uM by fluorescence spectroscopic analysis relative to control", "type": "ADME", "details": "cattle, isolated protein", "outline": "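Fluorescence titration of 10 µM BSA in 0.1 M phosphate buffer pH 7.4 with compound at 0–20 µM, diluted from DMSO stocks. Excitation 280 nm, slit 10 nm, 1 cm quartz cell, 300 K. Changes in the 350 nm Trp emission, new bands near 370–373 nm and isoemissive points are read against BSA alone.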"}, "[17]": {"test": "Growth inhibition of human UACC62 cells incubated for 48 hrs by sulforhodamine B assay", "type": "functional", "details": "UACC-62, 48 h", "outline": "as §1"}, "[18]": {"test": "Growth inhibition of human HCT15 cells assessed as cell growth at 10^-8 M incubated for 48 hrs by sulforhodamine B assay", "type": "functional", "details": "HCT-15, 48 h, read-out: Activity", "outline": "as §2"}, "[19]": {"tested_on": "SR", "test": "Growth inhibition of human SR cells assessed as cell growth at 10 uM incubated for 48 hrs by sulforhodamine B assay", "type": "functional", "details": "read-out: Activity"}, "[20]": {"test": "Growth inhibition of human OVCAR4 cells assessed as cell growth at 10^-5 M incubated for 48 hrs by sulforhodamine B assay", "type": "functional", "details": "OVCAR-4, 48 h, read-out: Activity"}, "[21]": {"test": "Growth inhibition of human SF539 cells assessed as cell growth at 10^-6 M incubated for 48 hrs by sulforhodamine B assay", "type": "functional", "details": "SF-539, 48 h, read-out: Activity"}, "[22]": {"tested_on": "M14", "test": "Growth inhibition of human M14 cells assessed as cell growth at 10^-7 M incubated for 48 hrs by sulforhodamine B assay", "type": "functional", "details": "M14, 48 h, read-out: Activity"}, "[23]": {"details": "read-out: LC50 (the source's name)"}, "[24]": {"details": "read-out: pLC50 (the source's name) (converted)"}},
  "data": [
    {"smiles": "c1ccc(-c2nc(Nc3ccc(-c4nc5ccccc5[nH]4)cc3)nc(N3CCOCC3)n2)cc1", "values": [
      {"measurement": "growth at 1 µM", "setting": "[1]", "value": 92, "unit": "%"},
      {"measurement": "GI50", "setting": "[2]; read-out: GI50", "value": 535, "unit": "nM"},
      {"measurement": "CC50", "setting": "[2]; [23]", "value": 4.89, "unit": "µM"},
      {"measurement": "TGI", "setting": "[2]; read-out: TGI", "value": 1760, "unit": "nM"},
      {"measurement": "GI50", "setting": "[2]; read-out: pGI50 (converted)", "value": 537, "unit": "nM"},
      {"measurement": "CC50", "setting": "[2]; [24]", "value": 4.9, "unit": "µM"},
      {"measurement": "TGI", "setting": "[2]; read-out: pTGI (converted)", "value": 1780, "unit": "nM"},
      {"measurement": "growth at 10 µM", "setting": "[3]", "value": -82.9, "unit": "%"},
      {"measurement": "growth at 10 µM", "setting": "[4]", "value": -61, "unit": "%"},
      {"measurement": "growth at 0.01 µM", "setting": "[5]", "value": 99, "unit": "%"},
      {"measurement": "growth at 10 µM", "setting": "[6]", "value": -44, "unit": "%"},
      {"measurement": "GI50", "setting": "[7]; read-out: GI50", "value": 1250, "unit": "nM"},
      {"measurement": "CC50", "setting": "[7]; [23]", "value": 6.04, "unit": "µM"},
      {"measurement": "TGI", "setting": "[7]; read-out: TGI", "value": 2740, "unit": "nM"},
      {"measurement": "GI50", "setting": "[7]; read-out: pGI50 (converted)", "value": 1260, "unit": "nM"},
      {"measurement": "CC50", "setting": "[7]; [24]", "value": 6.03, "unit": "µM"},
      {"measurement": "TGI", "setting": "[7]; read-out: pTGI (converted)", "value": 2750, "unit": "nM"},
      {"measurement": "growth at 10 µM", "setting": "[8]", "value": -56.4, "unit": "%"},
      {"measurement": "growth at 10 µM", "setting": "[9]", "value": -76, "unit": "%"},
      {"measurement": "growth at 10 µM", "setting": "[10]", "value": -59.9, "unit": "%"},
      {"measurement": "growth at 0.01 µM", "setting": "[11]", "value": 100, "unit": "%"},
      {"measurement": "growth at 0.01 µM", "setting": "[12]", "value": 102, "unit": "%"},
      {"measurement": "GI50", "setting": "[13]; read-out: GI50", "value": 125, "unit": "nM"},
      {"measurement": "CC50", "setting": "[13]; [23]", "value": "> 100", "unit": "µM"},
      {"measurement": "TGI", "setting": "[13]; read-out: TGI", "value": 555, "unit": "nM"},
      {"measurement": "GI50", "setting": "[13]; read-out: pGI50 (converted)", "value": 126, "unit": "nM"},
      {"measurement": "CC50", "setting": "[13]; [24]", "value": "> 100", "unit": "µM"},
      {"measurement": "TGI", "setting": "[13]; read-out: pTGI (converted)", "value": 550, "unit": "nM"},
      {"measurement": "growth at 100 µM", "setting": "[14]", "value": -45, "unit": "%"},
      {"measurement": "growth at 0.1 µM", "setting": "[15]", "value": 131, "unit": "%"},
      {"measurement": "Activity", "setting": "[16]", "value": 357, "unit": "nm"},
      {"measurement": "GI50", "setting": "[17]; read-out: GI50", "value": 1660, "unit": "nM"},
      {"measurement": "CC50", "setting": "[17]; [23]", "value": 7.29, "unit": "µM"},
      {"measurement": "TGI", "setting": "[17]; read-out: TGI", "value": 3.48, "unit": "µM"},
      {"measurement": "GI50", "setting": "[17]; read-out: pGI50 (converted)", "value": 1660, "unit": "nM"},
      {"measurement": "CC50", "setting": "[17]; [24]", "value": 7.24, "unit": "µM"},
      {"measurement": "TGI", "setting": "[17]; read-out: pTGI (converted)", "value": 3.47, "unit": "µM"},
      {"measurement": "growth at 0.01 µM", "setting": "[18]", "value": 96, "unit": "%"},
      {"measurement": "growth at 10 µM", "setting": "[19]", "value": 8.94, "unit": "%"},
      {"measurement": "growth at 10 µM", "setting": "[20]", "value": -97, "unit": "%"},
      {"measurement": "growth at 1 µM", "setting": "[21]", "value": 74, "unit": "%"},
      {"measurement": "growth at 0.1 µM", "setting": "[22]", "value": 103, "unit": "%"}
    ]}
  ]
}
